Here are results for eight compounds from ChEMBL document CHEMBL5344428, “Discovery, Crystallographic Studies, and Mechanistic Investigations of Novel Phenylalanine Derivatives Bearing a Quinazolin-4-one Scaffold as Potent HIV Capsid Modulators” (J Med Chem, 2023).

A short description of data set [1]: Selectivity index, ratio of CC50 for cytotoxicity against human MT4 cells to EC50 for antiviral activity against HIV1 IIIB infected in human MT4 cells. In kind it is toxicity, cell-based. Conditions: read-out: Ratio CC50/EC50. An outline of the steps: (§1)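 SI is CC50 divided by EC50. CC50 comes from MTT viability of uninfected MT-4 cells. EC50 comes from MTT-read protection of MT-4 cells infected with HIV-1 IIIB or HIV-2 ROD. Each value was run in at least triplicate.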

The nature of data set [2]: Cytotoxicity against human MT4 cells assessed as reduction in cell viability. The class given is toxicity, cell-based. An outline of the steps:
(§2)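 Uninfected MT-4 cells were exposed to compound, and viability was read by the MTT method. […] Each value was run in at least triplicate and averaged from at least three independent experiments.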

Data set [3] is described as follows: Selectivity index, ratio of CC50 for cytotoxicity against human MT4 cells to EC50 for antiviral activity against HIV2 ROD infected in human MT4 cells. In kind it is toxicity, cell-based. Conditions: read-out: Ratio CC50/EC50. An outline of the steps: as §1
Data set [4] concerns Human immunodeficiency virus 2. Briefly: Antiviral activity against HIV-2 ROD infected in human MT4 cells assessed as protection against virus induced cytopathic effect. In kind it is functional, organism-based. Conditions: Human immunodeficiency virus 2, ROD. An outline of the steps: (§3)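 MT-4 cells were infected with HIV-1 IIIB or HIV-2 ROD, and cell viability was read by MTT. […] Each value was run in at least triplicate and averaged from at least three independent experiments.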
On the technique in general: Damage to the host cells serves as the signal in cytopathic effect assays.

Data set [5] concerns Human immunodeficiency virus 1. Briefly: Antiviral activity against HIV-1 IIIB infected in human MT4 cells assessed as protection against virus induced cytopathic effect. In kind it is functional, organism-based. Conditions: Human immunodeficiency virus 1, IIIB. A digest of the protocol:
as §3

Data set [6] in a line: Selectivity ratio of EC50 for antiviral activity against HIV1 IIIB infected in human MT4 cells to EC50 for antiviral activity against HIV2 ROD infected in human MT4 cells. The class given is toxicity, cell-based. A digest of the protocol:
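Ratio is EC50 against HIV-1 IIIB divided by EC50 against HIV-2 ROD. Both EC50 values come from MTT-read protection of infected MT-4 cells.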

Data set [7] has as its system Human immunodeficiency virus 2. In words: Antiviral activity against HIV2 ROD infected in human MT4 cells assessed as reduction in virus induced cytopathic effect measured after 5 days by MTT assay. Conditions: Human immunodeficiency virus 2, ROD, MT4, 120 h. In kind it is functional, organism-based. An outline of the steps:
as §3

In data set [8] the test system is Human immunodeficiency virus 1. In words: Antiviral activity against HIV1 IIIB infected in human MT4 cells assessed as reduction in virus induced cytopathic effect measured after 5 days by MTT assay. Conditions: Human immunodeficiency virus 1, IIIB, MT4, 120 h. The class given is functional, organism-based. A digest of the protocol: as §3
A further data set deals with MT4. Briefly: Cytotoxicity against human MT4 cells assessed as reduction in cell viability incubated for 5 days by MTT assay. In kind it is toxicity, cell-based. Conditions: mt4, 120 h, time 5 day. An outline of the steps:
as §2
For orientation: Tetrazolium assays rely on reduction of a dye to a coloured formazan, in cell work by metabolically active cells.

One may read the CC50 as the concentration that lowers cell viability or growth by half. Broadly, the EC50 is the concentration needed to bring the measured effect to its halfway point. With `COc1ccc(N(C)C(=O)[C@H](Cc2cc(F)cc(F)c2)NC(=O)CN2CCN(S(=O)(=O)c3ccccc3[N+](=O)[O-])CC2)cc1`, the selectivity ratio in [1] turned out to be 33.4; in data set [3], 79.7. Further, the CC50 in data set [2] amounted to 94.9 µM. Besides, the EC50 turned out to be 1190 nM in [4] and 2840 nM in data set [5]. Also, the “Ratio EC50” value in data set [6] amounted to 2.39.
Turning to `COc1ccc(N(C)C(=O)[C@H](Cc2cc(F)cc(F)c2)NC(=O)CN2CCN(S(=O)(=O)c3ccccc3)CC2)cc1`, the selectivity ratio in [1] came out at 570; in [3], 1140. The CC50 in data set [2] was found to be 114 µM. Also, the EC50 worked out at 100 nM in data set [4] and 200 nM in data set [5]. The “Ratio EC50” value in data set [6] was determined as 2.
For `COc1ccc(N(C)C(=O)[C@H](Cc2cc(F)cc(F)c2)NC(=O)CN2CCN(S(=O)(=O)c3ccc(Br)cc3)CC2)cc1`, the selectivity ratio in data set [1] was 15.4; in [3], 37.8. The cytotoxic concentration (CC50) in data set [2] was found to be 13.2 µM. Further, the values for the EC50 in [4] and in data set [5] were 350 nM and 860 nM, respectively. In addition, in data set [6], the “Ratio EC50” value was 2.46.
`COc1ccc(N(C)C(=O)[C@H](Cc2cc(F)cc(F)c2)NC(=O)CN2CCN(S(=O)(=O)c3ccc(NC(C)=O)cc3)CC2)cc1`: the results for the selectivity ratio in data set [1] and in data set [3] were 436 and 3050, respectively. Also, the CC50 in [2] was 91.6 µM. Also, the EC50 in data set [4] was determined as 30 nM; in data set [5], 210 nM. Further, in data set [6], the “Ratio EC50” value came to 7.
Consider `COc1ccc(N(C)C(=O)[C@H](Cc2cc(F)cc(F)c2)NC(=O)CN2CCN(S(=O)(=O)c3ccccc3N)CC2)cc1`, for which the selectivity ratio in data set [1] is 122; in data set [3] it was 454. The CC50 in data set [2] stood at 63.6 µM. Besides, the concentration giving a half-maximal response (EC50) in [4] was 140 nM; in [5] it was 520 nM. For the same compound, the “Ratio EC50” value in data set [6] is on record as 3.71.
Turning to `O=C(CN1CCN(S(=O)(=O)c2ccc([N+](=O)[O-])cc2)CC1)N[C@@H](Cc1cc(F)cc(F)c1)c1nc2ccccc2c(=O)n1-c1ccc(S(=O)(=O)N2CCS(=O)(=O)CC2)cc1`, the EC50 came to 1970 nM in data set [7] and 3.04 µM in data set [8]. In addition, the selectivity ratio in data set [1] is above 45.6; in data set [3], above 70.6. In [6], the “Ratio EC50” value worked out at 1.54. The CC50 with MT4 is above 139 µM.
For `COc1ccc(N(C)C(=O)[C@H](Cc2cc(F)cc(F)c2)NC(=O)CN2CCN(S(=O)(=O)c3ccccc3F)CC2)cc1`, the figures for the selectivity ratio in data set [1] and in data set [3] were 1000 and 2010, respectively. Also, the CC50 in data set [2] was 181 µM. For the same compound, the EC50 in data set [4] came out at 90 nM; in [5] it was 180 nM. In addition, the “Ratio EC50” value in data set [6] was 2.
`COc1ccc(N(C)C(=O)[C@H](Cc2cc(F)cc(F)c2)NC(=O)CN2CCN(S(=O)(=O)c3cccc([N+](=O)[O-])c3)CC2)cc1`: the values for the selectivity ratio in data set [1] and in data set [3] were 56.3 and 493, respectively. Besides, the CC50 in [2] was found to be 83.9 µM. Besides, the EC50 in [4] was 170 nM; in [5] it was 1490 nM. Further, the “Ratio EC50” value in data set [6] was determined as 8.76.
